{"data": "Measured values collected from several papers", "CYP1A2": "Cytochrome P450 1A2 (CYP1A2, Homo sapiens, UniProt P05177)", "note": "Each line is one published result; the experiments were not run side by side."}
{"SMILES": "COC(=O)C1CCN(C(=O)c2ccc(N(CCCO)Cc3cnc4nc(N)nc(N)c4n3)cc2)CC1", "target or system": "Cytochrome P450 3A4 (CYP3A4, Homo sapiens, UniProt P08684)", "assay": "enzyme activity, inhibitor, luciferase", "setting": "10 µM", "quantity": "inhibition", "result": "-2.09%"}
{"SMILES": "Cn1cnc2c1c(=O)n(CC(=O)Nc1c(Cl)cccc1Cl)c(=O)n2C", "target or system": "Vero", "assay": "cell growth or viability, MTT", "setting": "1000 µg/mL", "quantity": "viability", "result": "7.99%"}
{"SMILES": "Cc1cc(Nc2cc(N3CCN(C)CC3)nc(/C=C/c3ccccc3)n2)n[nH]1", "test system": "human, plasma", "setting": "oral, 80 mg/m², multiple doses, patients", "quantity": "Vd/F", "result": "748 L"}
{"SMILES": "COC(=O)C1CCN(C(=O)c2ccc(NCc3cnc4nc(N)nc(N)c4n3)cn2)CC1", "target or system": "CYP1A2", "assay": "enzyme activity, inhibitor, luciferase", "setting": "10 µM", "quantity": "inhibition", "result": "-8.69%"}
{"SMILES": "CC(C)(C)c1ccc(O)c(CN(Cc2cc(C(C)(C)C)ccc2O)C2CCC(NC(N)=O)CC2)c1 (centres unmarked)", "test system": "male C57BL/6 mouse, brain", "setting": "intraperitoneal, 5 mg/kg, single dose", "quantity": "Cmax", "result": "609 ng/g"}
{"SMILES": "CCNCCCNC/C=C\\CNCCCNCC", "test system": "human, plasma", "setting": "intravenous, 50 mg, patients, infusion", "quantity": "Vd", "result": "2.12 L/kg"}
{"SMILES": "O=S(=O)(NNc1nnc(Cl)c2ccccc12)c1ccc(F)cc1", "target or system": "Vero", "assay": "cell growth or viability, MTT", "setting": "31.25 µg/mL", "quantity": "viability", "result": "99.8%"}
{"SMILES": "COC(=O)C1CCN(C(=O)c2cccc(NCc3cnc4nc(N)nc(N)c4n3)c2)CC1", "target or system": "CYP1A2", "assay": "enzyme activity, inhibitor, luciferase", "setting": "10 µM", "quantity": "inhibition", "result": "-15.2%"}
{"SMILES": "COc1cc(C(=O)NC2CCN(C)CC2)c(F)cc1Nc1ncc(C(F)(F)F)c(Oc2cccc3c2C(=O)N(C)C3)n1", "test system": "human, plasma", "setting": "oral, 10 mg, single dose, patients", "quantity": "Vd/F", "result": "873 L"}
{"SMILES": "CCNc1nc(Nc2ccc(F)c(Cl)c2)c2ccccc2n1", "target or system": "Vero", "assay": "cell growth or viability, MTT", "setting": "31.25 µg/mL", "quantity": "viability", "result": "100%"}
{"SMILES": "COc1ccc([C@@H]2CN(C(=O)[C@@H](O)CO)C[C@@]2(C)[C@@H](C)O)cc1OC1CN(c2ccc(C)cn2)C1", "test system": "human, plasma", "setting": "oral, 30 mg, single dose, healthy volunteers", "quantity": "Vd/F", "result": "84.3 L"}
